Measured values from PubChem BioAssay AID652278 (Broad Institute, 2013).

Tested on: T. cruzi CAI/72 in J774, trypomastigote emergence, microscopy
Assay: trypomastigote re-emergence after compound withdrawal – imaging, CAI/72 strain, J774 macrophages, dry powder, set 2, mechanism study, late-stage follow-up (AID 652278)
Conditions: hits give high values
Summary of the method: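 System: J774 macrophages, 9000 rad-arrested, infected with T. cruzi CAI/72 / Technique: daily microscopic scoring of emerging trypomastigotes / Evaluation: slope, emergence day versus concentration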

**Q.** For `CC(C)N1C[C@@H](CN(C)Cc2ccc(Cl)cc2)Oc2c(NC(=O)c3ccncc3)cc(F)cc2C1=O`, which slope of emergence day vs concentration is on record?
**A.** Its slope of emergence day vs concentration is 5.

**Q.** `CN(C)CC#Cc1cccc(-c2nc(C(=O)NCc3ccc4c(c3)OCO4)cc3c2[C@@H](CCO)N(S(=O)C(C)(C)C)C3)c1` (stereo partly specified) was tested. Which slope of emergence day vs concentration did it give?
**A.** Its slope of emergence day vs concentration is 2.02.

**Q.** `CN(C)C(=O)c1cccc(-c2ccc([C@H]3[C@H](CO)N4CCCCN(C(=O)C5CCC5)C[C@@H]34)cc2)c1` was tested. Which slope of emergence day vs concentration did it give?
**A.** Its slope of emergence day vs concentration is 1.89.

**Q.** With `CC(C)N1C[C@@H](CN(C)CCc2ccc(Cl)cc2)Oc2c(NC(=O)c3ccncc3)cccc2C1=O` as the compound, how does the slope of emergence day vs concentration read?
**A.** The slope of emergence day vs concentration was 5.

**Q.** `CC(C)N1C[C@@H](CN(C)Cc2ccc(Cl)cc2)Oc2c(C(=O)Nc3ccncc3)cccc2C1=O` was tested. Which slope of emergence day vs concentration did it give?
**A.** The slope of emergence day vs concentration was 5.

**Q.** `CC(C)N1C[C@@H](CN(C)CCc2ccc(Cl)c(Cl)c2)Oc2c(NC(=O)c3ccncc3)cccc2C1=O` was tested. Which slope of emergence day vs concentration did it give?
**A.** The slope of emergence day vs concentration was 5.

**Q.** How did the slope of emergence day vs concentration turn out when `CC(C)N1C[C@H](CN(C)Cc2ccc(Cl)cc2)Oc2c(NC(=O)c3ccncc3)cccc2C1=O` was run?
**A.** The slope of emergence day vs concentration was 5.

**Q.** `CC(C)N1C[C@@H](CN(C)Cc2ccc(Cl)c(Cl)c2)Oc2c(NC(=O)c3ccncc3)cccc2C1=O` was tested. Which slope of emergence day vs concentration did it give?
**A.** Its slope of emergence day vs concentration is 5.

**Q.** `CN(C)CC#Cc1cccc(-c2nc(C(=O)N[C@@H]3CCN(Cc4ccccc4)C3)cc3c2[C@@H](CCO)N(S(=O)C(C)(C)C)C3)c1` (stereo partly specified) was tested. Which slope of emergence day vs concentration did it give?
**A.** The slope of emergence day vs concentration was 1.89.

**Q.** How did the slope of emergence day vs concentration turn out when `CC(C)N1C[C@@H](CN(C)Cc2ccc(Cl)cc2)Oc2c(NC(=O)c3ccncc3)cccc2C1=O` was run?
**A.** The slope of emergence day vs concentration was 5.

**Q.** `CC(C)N1C[C@@H](CN(C)Cc2ccc(Oc3ccccc3)cc2)Oc2c(NC(=O)c3ccncc3)cccc2C1=O` was tested. Which slope of emergence day vs concentration did it give?
**A.** The slope of emergence day vs concentration was 5.
